Laboratory results published in ChEMBL document CHEMBL4346654 (Eur J Med Chem, 2019).
≈ marks a conversion by molar mass, not a printed value.

Key:
Staphylococcus aureus [1] = assay: Antibacterial activity against MLS-resistant Staphylococcus aureus PU 32 expressing inducible ermA gene assessed as reduction in microbial growth by CLSI based two-fold broth dilution method; type: functional
Haemophilus influenzae [2] = assay: Antibacterial activity against azithromycin-susceptible Haemophilus influenzae ATCC 49247 assessed as reduction in microbial growth by CLSI based two-fold broth dilution method; type: functional
Streptococcus pneumoniae [3] = assay: Selectivity ratio of MBC to MIC for erythromycin-susceptible Streptococcus pneumoniae ATCC49619; type: functional
Method in brief: (§1)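 Isolates were identified by 16S rDNA sequencing. MIC was determined by CLSI-recommended two-fold broth dilution. For MBC, samples from 1–8 fold MIC were transferred to culture medium and subcultured for 24 h without antibiotic.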

Streptococcus pneumoniae [4] = assay: Antibacterial activity against Streptococcus pneumoniae 07P390 expressing constitutive ermB gene assessed as reduction in microbial growth by CLSI based two-fold broth dilution method; type: functional
Streptococcus pneumoniae [5] = assay: Antibacterial activity against penicillin-susceptible Streptococcus pneumoniae PU 09 expressing mef gene assessed as reduction in microbial growth by CLSI based two-fold broth dilution method; type: functional
Streptococcus pneumoniae [6] = assay: Bactericidal activity against penicillin-susceptible Streptococcus pneumoniae PU 09 expressing mef gene pretreated followed by subculture in absence of compound measured after 24 hrs; type: functional; method in brief: as §1
Streptococcus pneumoniae [7] = assay: Selectivity ratio of MBC to MIC for penicillin-susceptible Streptococcus pneumoniae PU 09 expressing mef gene; type: functional; method in brief: as §1
Streptococcus pneumoniae [8] = assay: Bactericidal activity against Streptococcus pneumoniae 07P390 expressing constitutive ermB gene pretreated followed by subculture in absence of compound measured after 24 hrs; type: functional; method in brief: as §1
Streptococcus pneumoniae [9] = assay: Selectivity ratio of MBC to MIC for Streptococcus pneumoniae 07P390 expressing constitutive ermB gene; type: functional; method in brief: as §1
Haemophilus influenzae [10] = assay: Bactericidal activity against azithromycin-susceptible Haemophilus influenzae ATCC 49247 pretreated followed by subculture in absence of compound measured after 24 hrs; type: functional; method in brief: as §1
Haemophilus influenzae [11] = assay: Selectivity ratio of MBC to MIC for azithromycin-susceptible Haemophilus influenzae ATCC 49247; type: functional; method in brief: as §1
Streptococcus pyogenes [12] = assay: Bactericidal activity against MLS-resistant Streptococcus pyogenes 01-968 expressing inducible ermB gene pretreated followed by subculture in absence of compound measured after 24 hrs; type: functional
Method in brief: (§2)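 MBC assay. Following MIC determination by CLSI standard two-fold broth dilution, samples at 1–8 fold MIC were transferred to fresh culture medium. They were subcultured for 24 h without antibiotic. Isolates were identified by 16S rDNA sequencing. S. aureus ATCC 29213 was used as a control strain.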

Streptococcus pyogenes [13] = assay: Selectivity ratio of MBC to MIC for MLS-resistant Streptococcus pyogenes 01-968 expressing inducible ermB gene; type: functional
Method in brief: (§3)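 MBC/MIC ratio. MIC was measured by CLSI standard two-fold broth dilution. MBC was measured by transferring samples at 1–8 fold MIC to culture medium and subculturing for 24 h without antibiotic. Isolates were identified by 16S rDNA sequencing.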

Staphylococcus aureus [14] = assay: Bactericidal activity against MLS/methicillin-resistant Staphylococcus aureus PU 32 expressing inducible ermA gene pretreated followed by subculture in absence of compound measured after 24 hrs; type: functional; method in brief: as §2
Staphylococcus aureus [15] = assay: Selectivity ratio of MBC to MIC for MLS/methicillin-resistant Staphylococcus aureus PU 32 expressing inducible ermA gene; type: functional; method in brief: as §3
Staphylococcus aureus [16] = assay: Antibacterial activity against MLS-resistant Staphylococcus aureus PU 20 expressing constitutive ermC gene assessed as reduction in microbial growth by CLSI based two-fold broth dilution method; type: functional
Streptococcus pyogenes [17] = assay: Antibacterial activity against MLS-resistant Streptococcus pyogenes 12-206 expressing constitutive ermA gene assessed as reduction in microbial growth by CLSI based two-fold broth dilution method; type: functional
Streptococcus pyogenes [18] = assay: Bactericidal activity against MLS-resistant Streptococcus pyogenes 12-206 expressing constitutive ermA gene pretreated followed by subculture in absence of compound measured after 24 hrs; type: functional; method in brief: as §2
Streptococcus pyogenes [19] = assay: Selectivity ratio of MBC to MIC for MLS-resistant Streptococcus pyogenes 12-206 expressing constitutive ermA gene; type: functional; method in brief: as §3
Streptococcus pyogenes [20] = assay: Antibacterial activity against Streptococcus pyogenes 12-207 expressing mef gene assessed as reduction in microbial growth by CLSI based two-fold broth dilution method; type: functional
Streptococcus pyogenes [21] = assay: Bactericidal activity against Streptococcus pyogenes 12-207 expressing mef gene pretreated followed by subculture in absence of compound measured after 24 hrs; type: functional; method in brief: as §1
Streptococcus pyogenes [22] = assay: Selectivity ratio of MBC to MIC for Streptococcus pyogenes 12-207 expressing mef gene; type: functional; method in brief: as §1
Moraxella catarrhalis [23] = assay: Antibacterial activity against erythromycin-susceptible Moraxella catarrhalis 13L332 assessed as reduction in microbial growth by CLSI based two-fold broth dilution method; type: functional
Moraxella catarrhalis [24] = assay: Bactericidal activity against erythromycin-susceptible Moraxella catarrhalis 13L332 pretreated followed by subculture in absence of compound measured after 24 hrs; type: functional; method in brief: as §1
Moraxella catarrhalis [25] = assay: Selectivity ratio of MBC to MIC for erythromycin-susceptible Moraxella catarrhalis 13L332; type: functional; method in brief: as §1
[26] = AUCinfinity in Sprague-Dawley rat at 20 mg/kg, po after 0.25 to 24 hrs by LC-MS/MS analysis; type: ADME, organism-based; set-up: dose 20 mg/kg, time infinity, route oral; settings: Sprague-Dawley, in vivo
Method in brief: (§4)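 Male SD rats were given a single 20 mg/Kg oral dose. Blood was sampled at 0.25, 0.5, 1, 2, 4, 6, 8 and 24 h and centrifuged at 2500 g for 5 min at 4 °C. Drug levels were quantified by LC-MS/MS. t1/2, Cmax, Tmax, CL, MRT and AUC were calculated from the concentration–time data.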

[27] = AUC (0 to t) in Sprague-Dawley rat at 20 mg/kg, po after 0.25 to 24 hrs by LC-MS/MS analysis; type: ADME, organism-based; set-up: time upper 24 hr, dose 20 mg/kg, time lower 0.25 hr, route oral; settings: in vivo; method in brief: as §4
[28] = Systemic plasma clearance in Sprague-Dawley rat at 20 mg/kg, po after 0.25 to 24 hrs by LC-MS/MS analysis; type: ADME, organism-based; method in brief: as §4
[29] = Half life in Sprague-Dawley rat at 20 mg/kg, po after 0.25 to 24 hrs by LC-MS/MS analysis; type: ADME, organism-based; settings: in vivo; method in brief: as §4
[30] = MRT in Sprague-Dawley rat at 20 mg/kg, po after 0.25 to 24 hrs by LC-MS/MS analysis; type: ADME, organism-based; settings: in vivo; method in brief: as §4
[31] = Tmax in Sprague-Dawley rat at 20 mg/kg, po after 0.25 to 24 hrs by LC-MS/MS analysis; type: ADME, organism-based; settings: in vivo; method in brief: as §4
[32] = Cmax in Sprague-Dawley rat at 20 mg/kg, po after 0.25 to 24 hrs by LC-MS/MS analysis; type: ADME, organism-based; set-up: dose 20 mg/kg, route oral; settings: in vivo; method in brief: as §4
Cytochrome P450 3A4 = Cytochrome P450 3A4 (Homo sapiens, UniProt P08684); assay: Inhibition of CYP3A4 in human liver microsomes assessed as reduction in metabolite formation using midazolam as substrate incubated for 10 mins in presence of NADPH by HPLC based mass spectrometric method; type: ADME
Cytochrome P450 3A4, sequence (P08684 whole entry): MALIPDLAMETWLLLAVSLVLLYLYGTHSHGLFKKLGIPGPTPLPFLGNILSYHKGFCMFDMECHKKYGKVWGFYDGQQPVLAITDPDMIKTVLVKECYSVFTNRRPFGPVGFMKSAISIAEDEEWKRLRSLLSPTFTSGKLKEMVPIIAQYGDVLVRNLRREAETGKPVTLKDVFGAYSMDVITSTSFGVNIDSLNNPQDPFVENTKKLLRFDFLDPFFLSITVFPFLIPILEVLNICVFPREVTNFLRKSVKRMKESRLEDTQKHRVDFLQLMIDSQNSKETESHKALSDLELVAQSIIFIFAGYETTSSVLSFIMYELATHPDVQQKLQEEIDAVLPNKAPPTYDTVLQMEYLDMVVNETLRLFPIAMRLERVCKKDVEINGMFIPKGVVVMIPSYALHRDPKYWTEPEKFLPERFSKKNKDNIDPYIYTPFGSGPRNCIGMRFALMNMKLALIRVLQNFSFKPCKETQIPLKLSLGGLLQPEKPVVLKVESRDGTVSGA
Method in brief: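 Human liver microsome CYP3A4 with midazolam substrate in 0.1 M potassium phosphate buffer was prewarmed at 37 °C for 5 min. Compound and 25 mM NADPH solution (stock) were added, then incubated at 37 °C for 10 min. Ketoconazole served as the positive inhibitor. Metabolite was measured by UPLC–triple quadrupole MS as the metabolite/internal standard peak area ratio, and IC50 was derived by curve fitting.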

Streptococcus pneumoniae [33] = assay: Antibacterial activity against erythromycin-susceptible Streptococcus pneumoniae ATCC49619 assessed as reduction in microbial growth by CLSI based two-fold broth dilution method; type: functional
Streptococcus pneumoniae [34] = assay: Bactericidal activity against erythromycin-susceptible Streptococcus pneumoniae ATCC49619 pretreated followed by subculture in absence of compound measured after 24 hrs; type: functional; method in brief: as §1
Streptococcus pyogenes [35] = assay: Antibacterial activity against MLS-resistant Streptococcus pyogenes 01-968 expressing inducible ermB gene assessed as reduction in microbial growth by CLSI based two-fold broth dilution method; type: functional
Staphylococcus aureus [36] = assay: Bactericidal activity against MLS-resistant Staphylococcus aureus PU 20 expressing constitutive ermC gene pretreated followed by subculture in absence of compound measured after 24 hrs; type: functional; method in brief: as §2
Staphylococcus aureus [37] = assay: Selectivity ratio of MBC to MIC for MLS-resistant Staphylococcus aureus PU 20 expressing constitutive ermC gene; type: functional; method in brief: as §3

Row | SMILES | MIC (Staphylococcus aureus [1]) | MIC (Haemophilus influenzae [2]) | Selectivity ratio (Streptococcus pneumoniae [3]) | MIC (Streptococcus pneumoniae [4]) | MIC (Streptococcus pneumoniae [5]) | MBC (Streptococcus pneumoniae [6]) | Selectivity ratio (Streptococcus pneumoniae [7]) | MBC (Streptococcus pneumoniae [8]) | Selectivity ratio (Streptococcus pneumoniae [9]) | MBC (Haemophilus influenzae [10]) | Selectivity ratio (Haemophilus influenzae [11]) | MBC (Streptococcus pyogenes [12]) | Selectivity ratio (Streptococcus pyogenes [13]) | MBC (Staphylococcus aureus [14]) | Selectivity ratio (Staphylococcus aureus [15]) | MIC (Staphylococcus aureus [16]) | MIC (Streptococcus pneumoniae [33]) | MBC (Streptococcus pneumoniae [34]) | MIC (Streptococcus pyogenes [35]) | MBC (Staphylococcus aureus [36]) | further results
1 | CC[C@H]1OC(=O)[C@H](C)C(=O)[C@H](C)[C@@H](O[C@@H]2O[C@H](C)C[C@H](N(C)C)[C@H]2O)[C@](C)(OC)C[C@@H](C)C(=O)[C@H](C)[C@H]2N(CCCCn3cnc(-c4cccnc4)c3)C(=O)O[C@]12C [TELITHROMYCIN] | 0.125 to 0.25 µg/mL | 4 µg/mL | 1 - 4 | 0.016 to 0.125 µg/mL | 0.25 to 0.5 µg/mL | 0.5 to 4 µg/mL (≈ 0.616 to 4.93 µM) | 2 - 8 | 0.125 to 1 µg/mL (≈ 0.154 to 1.23 µM) | >=8 | 16 µg/mL (≈ 19.7 µM) | 4 | 0.016 to 0.125 µg/mL (≈ 0.0197 to 0.154 µM) | >=4 - 8 | ≥ 1 µg/mL | >=4 - 8 | > 256 µg/mL | – | – | – | – | MIC (Streptococcus pyogenes [17]): 0.031 µg/mL; MBC (Streptococcus pyogenes [18]): > 0.25 µg/mL; Selectivity ratio (Streptococcus pyogenes [19]): >8; MIC (Streptococcus pyogenes [20]): 0.25 µg/mL; MBC (Streptococcus pyogenes [21]): 1 µg/mL (≈ 1.23 µM); Selectivity ratio (Streptococcus pyogenes [22]): 4; MIC (Moraxella catarrhalis [23]): 0.25 µg/mL; MBC (Moraxella catarrhalis [24]): > 2 µg/mL; Selectivity ratio (Moraxella catarrhalis [25]): >8; AUC(0-inf) [26]: 927 ng·h/mL; AUC(0-t) [27]: 897 ng·h/mL; CL/F [28]: 363 mL/min/kg; half-life [29]: 73.2 min; MRT [30]: 3.27 h; Tmax [31]: 2 h; Cmax [32]: 204 ng/mL; IC50 (Cytochrome P450 3A4): 11.8 µM
2 | CC[C@H]1OC(=O)[C@@](C)(F)C(=O)[C@H](C)[C@@H](O[C@@H]2O[C@H](C)C[C@H](N(C)C)[C@H]2O)[C@](C)(OC)C[C@@H](C)/C(=N\OCCCc2ccc3c(c2)c(=O)c(C(=O)O)cn3C2CC2)[C@H](C)[C@H]2OC(=O)O[C@@]21C | 4 µg/mL | 16 µg/mL | 2 | 8 µg/mL | 2 µg/mL | 2 µg/mL (≈ 2.18 µM) | 1 | 16 µg/mL (≈ 17.5 µM) | 2 | 32 µg/mL (≈ 34.9 µM) | 2 | > 1 µg/mL | >8 | 8 µg/mL (≈ 8.73 µM) | 2 | 64 µg/mL | 0.125 µg/mL | 0.25 µg/mL (≈ 0.273 µM) | 0.125 µg/mL | 128 µg/mL (≈ 140 µM) | Selectivity ratio (Staphylococcus aureus [37]): 2
3 | CC[C@H]1OC(=O)[C@@](C)(F)C(=O)[C@H](C)[C@@H](O[C@@H]2O[C@H](C)C[C@H](N(C)C)[C@H]2O)[C@](C)(OC)C[C@@H](C)/C(=N\OC/C=C/c2cnc3ccccc3c2N)[C@H](C)[C@H]2OC(=O)O[C@@]21C | 1 µg/mL | 16 µg/mL | 2 | 32 µg/mL | 2 µg/mL | 2 µg/mL (≈ 2.41 µM) | 1 | 32 µg/mL (≈ 38.6 µM) | 1 | 32 µg/mL (≈ 38.6 µM) | 2 | > 0.125 µg/mL | >8 | 8 µg/mL (≈ 9.65 µM) | 8 | 64 µg/mL | 0.125 µg/mL | 0.25 µg/mL (≈ 0.302 µM) | 0.016 µg/mL | 128 µg/mL (≈ 154 µM) | Selectivity ratio (Staphylococcus aureus [37]): 2
